Source: PubChem
STAT1 act – STAT1 signaling activators, primary screen, cell-based, HTS, luciferase reporter. activation (% of control), % at 5.5 µM. AID 932, 2007. hit rate 2.6% among 200,000. NIH 3T3 STAT1-luciferase reporter, IFN-gamma, luminescence; 100% = IFN-gamma alone, no compound;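 active = activation above the screen-wide mean activation plus 3 SD, cut at about 130% in these data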;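 also: raw ratio to IFN-gamma control signal so 100% means no change and 0% no light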
APP 5UTR inh – inhibitors of APP translation via 5'UTR reporter, primary screen, APP 5'UTR luciferase, SH-SY5Y cells. SH-SY5Y APP 5'UTR-luciferase reporter, luminescence. inhibition, % at 2 µM. hit rate 0.82% among 190,000. AID 1285, 2008;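 active = inhibition above a set limit, derived from the sample mean plus 3 SD, cut at about 45% in these data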
NF-kB expr up – activators of NF-kB expression in neurons, primary screen, cell-based, HTS; AID 1239, 2008; human neuronal cells, NF-kB reporter expression; hits give high values; hit rate 1.6% among 190,000; fold change at 12.5 µM; in the data active = fold change above about 3.3
FLuc inhib CS – firefly luciferase enzyme inhibitors, primary screen, artefact control for luciferase-based inhibitor screens, biochemical, luminescence, ATPLite; Luciferin 4-monooxygenase (Photinus pyralis), P08659; inhibition, % at 10 µM; AID 1006, 2008; hit rate 1.5% among 200,000; 10 min;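 active = inhibition above about 50% when tested at 10 µM, limit read from the data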
Target sequence (P08659 whole entry, looked up): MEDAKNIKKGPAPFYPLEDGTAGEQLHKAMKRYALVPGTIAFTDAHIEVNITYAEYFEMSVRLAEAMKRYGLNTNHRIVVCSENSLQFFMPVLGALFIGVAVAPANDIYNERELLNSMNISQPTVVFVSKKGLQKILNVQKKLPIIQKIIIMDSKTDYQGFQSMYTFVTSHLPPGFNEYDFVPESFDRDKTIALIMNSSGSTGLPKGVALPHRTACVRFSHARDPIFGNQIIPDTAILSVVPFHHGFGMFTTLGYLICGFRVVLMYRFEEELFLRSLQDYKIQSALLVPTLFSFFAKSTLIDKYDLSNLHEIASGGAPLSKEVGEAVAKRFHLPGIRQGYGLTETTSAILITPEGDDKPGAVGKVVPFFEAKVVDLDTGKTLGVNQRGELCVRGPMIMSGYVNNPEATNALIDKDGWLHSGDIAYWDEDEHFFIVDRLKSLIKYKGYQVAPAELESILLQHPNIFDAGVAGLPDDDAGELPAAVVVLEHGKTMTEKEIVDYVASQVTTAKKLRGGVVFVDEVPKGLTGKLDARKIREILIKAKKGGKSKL
APP 5'UTR act – activators of APP 5'UTR luciferase reporter, primary screen, SH-SY5Y cells | activation, % at 2 µM | SH-SY5Y APP 5'UTR luciferase reporter, luminescence; zero percent = DMSO vehicle wells | hit rate 1% among 190,000;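 active = activation above a set limit, based on mean plus 3 SD of controls, cut at about 140% in these data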
FLuc act counter – FLuc activators, initial screening, artefact control for FLuc-dependent activation tests, biochemical, ATPlite luminescence; activation factor at 10 µM; ATPlite luciferase biochemical, 10 min; 0 = ATP-free wells, 1 = DMSO control; 200,000 tested, under 10 active; Luciferin 4-monooxygenase (Photinus pyralis), P08659;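 active = luciferase activation factor, scaled between plate controls, of at least 2 with compound at 10 µM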
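Material: Luciferase/luciferin reagent mix; Doses: test compounds dosed from 2 mM stocks in 100% DMSO; Schedule: 10 min incubation after luciferase reagent addition, room temperature; Measured by: luminescence from luciferase reaction; Read-out: luminescence gain marking luciferase activators.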
The depositor's hits bear a star. Sampled rows, rich in hits. Any-hit rate of the full collection: about 4.8%.

SMILES	STAT1 act	APP 5UTR inh	NF-kB expr up	FLuc inhib CS	APP 5'UTR act	FLuc act counter
COc1ccc(NC(=O)CCNS(=O)(=O)c2ccc3c(c2)c(=O)n(C)c(=O)n3C)c(OC)c1	101	4	1.1	-6	-4	1.1
COc1ccc(/C=N/NC(=O)c2nc(-c3ccccc3)cc(-c3ccccc3)n2)cc1O	131*	-11	0.6	14	11	0.9
CCCCCOC(=O)c1[nH]c2c(c1C)C(=O)C(C(=O)OC)C(C)C2 (configuration not stated)	109	-28	2	4	28	1
CC(=O)c1ccc(N2CCN(C(C)C(=O)NC3CCCc4ccccc43)CC2)cc1 (configuration not stated)	99	8	1.1	-1	-9	1
O=C(Nc1ccc(N2CCOCC2)c(Cl)c1)c1cccnc1Cl	106	4	1.1	2	-4	1
O=c1c2c(nc3cc(-c4ccccc4Cl)[nH]n13)CCS2	111	-120	2.1	74*	120	0.3
COc1ccc(C(=O)/C(C#N)=N/Nc2ccccc2[N+](=O)[O-])cc1	106	70*	0.7	-7	-70	1.1
COc1cc2c(cc1NC(=O)COc1ccc3ccccc3c1)oc1ccccc12	99	46*	1.1	0	-46	1
COc1c(Cl)cc(Cl)cc1/C=N/n1cnnc1	105	55*	0.9	-8	-55	1.1
O=C1/C(=C/c2ccco2)CCc2ccccc21	105	-164	2.9	61*	164*	0.4
C(=N\Nc1ccc2ccccc2n1)/c1ccc2c(c1)OCCO2	17	-48	0.43	93*	48	0.1
COc1ccc(C(=O)NNC(=O)c2ccccn2)cc1	18	-125	0.38	97*	125	0
CCCC(=O)NNC(=O)c1ccoc1C	96	13	1.2	-8	-13	1.1
CC(C)c1cccc(C(C)C)c1NC(=O)c1ccccc1	88	-9	1.4	-6	9	1.1
CCCC(=O)c1cc(F)c(N2CCOCC2)cc1C	101	-20	1.1	1	20	1
Cc1nc2nc(-c3ccccc3)cc(=O)n2[nH]1	79	-4	1.5	56*	4	0.4
CCc1ccccc1NC(=O)Nc1cc(F)ccc1F	100	10	0.92	2	-10	1
O=C(NCc1ccccc1)Nc1cccn(Cc2ccccc2Cl)c1=O	98	-1	1	23	1	0.8
COc1ccc(N2CCN(C(CNC(=O)C(=O)NCCc3c[nH]c4ccccc34)c3ccco3)CC2)cc1 (configuration not stated)	109	-16	1	-2	16	1
CC(=O)CCc1ccc(OC(=O)c2cccnc2)cc1	103	-13	1.2	-1	13	1
COc1ccc(NC2=C(Cl)C(=O)N(CCc3ccccc3)C2=O)c(OC)c1	99	-26	1.7	-6	26	1.1
CCOc1ccc(C2C(C(=O)/C=C/c3ccco3)=C(O)C(=O)N2CCN2CCOCC2)cc1OC (configuration not stated)	101	-11	0.88	1	11	1
C/C(=N\OC(=O)c1ccc(F)cc1)c1sc(-c2ccccc2)nc1C	104	-9	1.7	-4	9	1
COc1ccc(/C=N/NC(=S)Nc2ccccc2)cc1	133*	-36	2.2	37	36	0.6
Fc1ccc(-c2nnc(NC3=NCCCCC3)o2)cc1	38	-45	0.65	87*	45	0.1
SMILES	STAT1 act	APP 5UTR inh	NF-kB expr up	FLuc inhib CS	APP 5'UTR act	FLuc act counter
CC(C)(C)c1ccc(C(=O)NC(=S)Nc2nc3c(s2)CCCC3)cc1	108	-37	0.32	20	37	0.8
COC(=O)c1ccc2nc(-c3ccc4c(c3)OCO4)cn2c1	39	-90	5*	85*	90	0.1
Cc1ccc(-c2c(C)sc(=NC(=O)c3ccco3)n2C)cc1	129*	-67	3	86*	67	0.1
CCOc1ccc(NC(=O)Cc2ccccc2)cc1	135*	-41	2.2	25	41	0.8
COc1ccc(-c2noc(-c3ccccc3C(=O)Nc3cccc(OC)c3)n2)cc1	98	1	0.52	-2	-1	1
Cc1ccc(C2=NN(C(=S)Nc3ccccc3)C(c3ccco3)C2)cc1 (configuration not stated)	134*	-89	2.8	-5	89	1
